Each structure is given as a SMILES string.

For data set [1], the species on record is Homo sapiens. Description: Suppression of okadaic acid-induced inhibition of PP1/PP2A in human SHSY-5Y cells at 0.1 uM using pNPP as substrate assessed as remaining Ser/Thr phosphatase activity incubated for 30 mins in presence of tyrosine phosphatase inhibitor sodium orthovanadate by colorimetric assay (reference value: 61 +/- 3%). Format: cell-based. In a few lines: (§1)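 SH-SY5Y cells treated with compound at 0.1 μM plus okadaic acid 15 nM (24 h preincubation, then coincubation). Medium removed; assay buffer with pNPP (10 mM) added, 30 min at 37 °C in the dark, absorbance at 405 nm. For Ser/Thr activity, 1 mM orthovanadate added to the buffer. Expressed as % of untreated cells; at least four experiments.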

For data set [2], the system named is Cortical neurone. Description: Cytotoxicity against rat cortical motor neurons assessed as reduction of cell viability at 1 uM incubated for 48 hrs by MTT assay. The format is cell-based. In a few lines:
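Rat cortical motor neurons in neurobasal medium with 2% B-27 on poly-D-lysine, grown 8−10 days to a dense network, then exposed to compound for 48 h. Viability read by MTT (0.3 mg/mL final, 30 min, 37 °C, dark), formazan dissolved in DMSO, absorbance 540 nm, expressed as % of untreated cells.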

Data set [3] relates to SH-SY5Y. The data set is described as follows: Cytotoxicity against human SH-SY5Y cells assessed as reduction of cell viability at <10 uM incubated for 48 hrs by MTT assay. Format: cell-based. Put shortly:
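SH-SY5Y cells exposed to compounds for 48 h; viability read by MTT reduction (final 0.3 mg/mL, 2 h at 37 °C in the dark), formazan dissolved in DMSO, absorbance at 540 nm, expressed as % of untreated cells.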
Background: Formazan colour is commonly taken as a measure of viable cells.

The species entered for data set [4] is Homo sapiens. The data set is described as follows: Suppression of okadaic acid-induced inhibition of PP1/PP2A in human SHSY-5Y cells at 0.1 uM using pNPP as substrate assessed as remaining total phosphatase activity incubated for 30 mins by colorimetric assay (reference value: 68 +/- 2%). Format: cell-based. In a few lines: as §1
Data set [5] has as its system Voltage-gated calcium channel. Description: Inhibition of VGCC in human SHSY-5Y cells assessed as reduction of K+-evoked cytosolic ca2+ at 1 uM incubated for 10 mins prior to KCl addition by Fluo-4-AM probe-based fluorescence analysis. Format: cell-based. In a few lines:
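SH-SY5Y cells at confluence (48 h after seeding) loaded with 10 μM Fluo-4/AM plus 0.2% pluronic in Krebs–HEPES (pH 7.4) for 45 min at 37 °C, then washed. Compound at 1 μM for 10 min, then KCl 70 mM. Ex 485/em 520 nm; signal normalized to Fmax (Triton X-100) minus Fmin (MnCl2). At least six experiments versus K+ response without compound.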

The subject of data set [6] is Cortical neurone. The data set is described as follows: Neuroprotective activity in rat cortical motor neurons assessed as reversal of veratridine-induced cytotoxicity at 0.1 uM incubated for 24 hrs followed by coincubation with veratridine for 24 hrs by MTT assay. The format is functional.
Data set [7] has as its system SH-SY5Y. Description: Neuroprotective activity in human SH-SY5Y cells assessed as reversal of okadaic acid-induced cytotoxicity at 0.1 uM preincubated for 24 hrs followed by […] by MTT assay. The format is functional.
The test system of data set [8] is Voltage-gated calcium channel. The data set is described as follows: Inhibition of VGCC in human SHSY-5Y cells assessed as reduction of K+-evoked cytosolic ca2+ at 3 uM incubated for 10 mins prior to KCl addition by Fluo-4-AM probe-based fluorescence analysis. Format: cell-based. In a few lines:
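SH-SY5Y cells grown to confluence over 48 h, then loaded with 10 μM Fluo-4/AM and 0.2% pluronic acid in Krebs–HEPES (pH 7.4) for 45 min at 37 °C and washed. Compound added 10 min before depolarisation with KCl 70 mM. Fluorescence read at ex 485/em 520 nm and normalised to Fmax (Triton X-100) and Fmin (MnCl2). Inhibition taken against the K+ response without compound; ≥6 experiments.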

On to `Brc1ccc2c(c1)c(CN1CCCCC1)cn2CCCCN1CCCCC1`, for which the Activity in the data set filed under Homo sapiens [1] was 70%; with Cortical neurone [2], “Toxic”; in the data set on SH-SY5Y [3], “Non-Toxic”; in the data set listed under Homo sapiens [4] it was 73%; with Cortical neurone [6] it was 0%; with SH-SY5Y [7] it was 61%. Further, the “inhibition (INH)” value in data set [5] came out at 19%.
As for `COC(=O)C1=C(C)NC(C)=C(C(=O)OC)C1c1ccccc1[N+](=O)[O-]` [NIFEDIPINE], in data set [8], the “inhibition (INH)” value amounted to 73%.

The values above are taken from ChEMBL document CHEMBL4477210, “Gramine Derivatives Targeting Ca(2+) Channels and Ser/Thr Phosphatases: A New Dual Strategy for the Treatment of Neurodegenerative Diseases” (J Med Chem, 2016).
